From ChEMBL document CHEMBL1126806, “Iron (III)-chelating resins. 3. Synthesis, iron (III)-chelating properties, and in vitro antibacterial activity of compounds containing 3-hydroxy-2-methyl-4(1H)-pyridinone ligands” (1993)
In brackets after ≈: the same amount, converted by molar mass.

Each molecule was assayed on Escherichia coli (assay: Tested for growth inhibition against Escherichia coli).
Type: functional
Parameters: concentration or dose not given beside the values
Procedure, shortened: (§1)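 Broth growth assay in BHI medium; log-phase culture (24 h plate, 1 h then 2 h at 37 °C with shaking) added to tubes with derivative at 20 mM final, 37 °C for 7 h. Starting CFU/mL 2×10^5 (E. coli) or 5×10^5 (L. inocua). Standard plate counts; % inhibition = (ΔCFU 0–7 h control − ΔCFU 0–7 h test)/ΔCFU 0–7 h control.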

First: CCn1ccc(=O)c(OCc2ccccc2)c1C
Second: Cc1c(OCc2ccccc2)c(=O)ccn1CCN
The Growth inhibition of the first is higher: 53% for the first, 0% for the second.

`C=CC(=O)NCCn1ccc(=O)c(O)c1C` and `C=C(C)C(=O)NCCn1ccc(=O)c(O)c1C` are the same in Growth inhibition: 100% for the first, 100% for the second.

`Cc1c(O)c(=O)ccn1CCN` and `CCn1ccc(=O)c(O)c1C` are the same in Growth inhibition: 100% for the first, 100% for the second.

Work on `CCC(=O)NCCn1ccc(=O)c(O)c1C` yielded a Growth inhibition of 100%.

The molecules below were run on Listeria innocua (assay: Tested for growth inhibition against Listeria inocua).
Type: functional
Parameters: concentration or dose not given beside the values
Procedure, shortened: as §1

First: CCn1ccc(=O)c(OCc2ccccc2)c1C
Second: Cc1c(OCc2ccccc2)c(=O)ccn1CCN
The Growth inhibition of the first is higher: 72% for the first, 34% for the second.

Going from `C=CC(=O)NCCn1ccc(=O)c(O)c1C` to `C=C(C)C(=O)NCCn1ccc(=O)c(O)c1C`, the Growth inhibition rises from 87% to 90%.

Going from `Cc1c(O)c(=O)ccn1CCN` to `CCn1ccc(=O)c(O)c1C`, the Growth inhibition falls from 93% to 89%.

Work on `CCC(=O)NCCn1ccc(=O)c(O)c1C` yielded a Growth inhibition of 86%.

Each molecule was assayed on Listeria innocua (assay: Tested for minimum inhibitory concentration against Listeria inocua).
Type: functional

`CCn1ccc(=O)c(OCc2ccccc2)c1C` and `Cc1c(OCc2ccccc2)c(=O)ccn1CCN` are the same in MIC: 50 mM (≈ 12200 µg/mL) for the first, 50 mM (≈ 12900 µg/mL) for the second.

`C=CC(=O)NCCn1ccc(=O)c(O)c1C` and `C=C(C)C(=O)NCCn1ccc(=O)c(O)c1C` are the same in MIC: 25 mM (≈ 5560 µg/mL) for the first, 25 mM (≈ 5910 µg/mL) for the second.

`Cc1c(O)c(=O)ccn1CCN` and `CCn1ccc(=O)c(O)c1C` are the same in MIC: 25 mM (≈ 4200 µg/mL) for the first, 25 mM (≈ 3830 µg/mL) for the second.

`CCC(=O)NCCn1ccc(=O)c(O)c1C` gave an MIC of 25 mM (≈ 5610 µg/mL).

Each molecule was assayed against Lactotransferrin (Bos taurus) (UniProt P24627) (assay: Tested for iron mobilization from lactoferrin at physiological pH after 24 hours).
Procedure, shortened: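 Lactoferrin fully iron(III)-saturated with FeCl3 in 0.1 M sodium bicarbonate overnight at room temperature (0.78 mM iron); 1.0 mL dialysed against 4 mL chelator (2 mM in 4× PBS) for 24 h at room temperature. Dialysate absorbance at 456 nm, converted by chelator–iron(III) calibration curves; protected derivatives measured after adding an unprotected chelator to the dialysate.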

Lactotransferrin (Bos taurus), sequence (P24627 whole entry): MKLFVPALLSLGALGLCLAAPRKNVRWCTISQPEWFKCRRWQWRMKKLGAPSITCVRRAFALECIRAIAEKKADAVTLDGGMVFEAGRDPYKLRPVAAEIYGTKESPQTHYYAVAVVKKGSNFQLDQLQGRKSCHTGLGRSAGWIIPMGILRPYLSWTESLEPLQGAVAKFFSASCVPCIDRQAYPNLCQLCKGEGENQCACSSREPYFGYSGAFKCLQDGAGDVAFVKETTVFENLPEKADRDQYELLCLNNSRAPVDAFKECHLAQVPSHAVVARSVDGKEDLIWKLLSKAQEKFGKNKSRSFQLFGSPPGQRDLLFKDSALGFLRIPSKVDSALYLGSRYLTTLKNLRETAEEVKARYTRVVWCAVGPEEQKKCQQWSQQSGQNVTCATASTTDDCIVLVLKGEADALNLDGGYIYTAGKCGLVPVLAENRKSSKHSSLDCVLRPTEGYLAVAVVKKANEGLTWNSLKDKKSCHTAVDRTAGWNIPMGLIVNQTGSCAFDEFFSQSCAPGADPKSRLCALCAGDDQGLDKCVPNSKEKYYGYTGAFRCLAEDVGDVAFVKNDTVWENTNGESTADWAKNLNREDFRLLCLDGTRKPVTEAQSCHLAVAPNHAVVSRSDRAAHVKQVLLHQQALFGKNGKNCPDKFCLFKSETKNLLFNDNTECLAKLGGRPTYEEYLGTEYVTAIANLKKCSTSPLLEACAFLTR

Going from `CCn1ccc(=O)c(OCc2ccccc2)c1C` to `Cc1c(OCc2ccccc2)c(=O)ccn1CCN`, the Iron mobilized rises from 2% to 4%.

Compared with `C=CC(=O)NCCn1ccc(=O)c(O)c1C`, `C=C(C)C(=O)NCCn1ccc(=O)c(O)c1C` is higher in Iron mobilized: 62% for the first, 63% for the second.

Compared with `Cc1c(O)c(=O)ccn1CCN`, `CCn1ccc(=O)c(O)c1C` is higher in Iron mobilized: 60% for the first, 71% for the second.

`CCC(=O)NCCn1ccc(=O)c(O)c1C` showed an Iron mobilized of 61%.

These molecules were tested on Escherichia coli (assay: Tested for minimum inhibitory concentration against Escherichia coli).
Type: functional
Procedure, shortened: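 Agar dilution on BHI agar with 2-fold dilutions; spots of 10^4–10^5 CFU applied by multipoint inoculator, 18 h at 37 °C, growth judged visually.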

`CCn1ccc(=O)c(OCc2ccccc2)c1C` and `Cc1c(OCc2ccccc2)c(=O)ccn1CCN` are the same in MIC: 50 mM (≈ 12200 µg/mL) for the first, 50 mM (≈ 12900 µg/mL) for the second.

`C=CC(=O)NCCn1ccc(=O)c(O)c1C` and `C=C(C)C(=O)NCCn1ccc(=O)c(O)c1C` are the same in MIC: 5 mM (≈ 1110 µg/mL) for the first, 5 mM (≈ 1180 µg/mL) for the second.

`Cc1c(O)c(=O)ccn1CCN` and `CCn1ccc(=O)c(O)c1C` are the same in MIC: 5 mM (≈ 841 µg/mL) for the first, 5 mM (≈ 766 µg/mL) for the second.

`CCC(=O)NCCn1ccc(=O)c(O)c1C` gave an MIC of 5 mM (≈ 1120 µg/mL).
